Bioassay records (PubChem)
Only some compounds are listed: those with a hit (about 1.8% of all), similar ones and a draw of the others.
UHRF1 binding: human UHRF1 methylated DNA binding inhibitors; Q96T88; UHRF1 binding to methylated oligo, TR-FRET; inhibition, % at 4.4 µM; 370,000 compounds, 0.75% hits; AID 687016; in the data active = inhibition above about 21%;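 also: UHRF1 SRA domain binding a hemimethylated CpG hairpin DNA probe; 0% = median of test compound wells and 100% = reference inhibitor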
HCV core dimer: HCV core protein dimerization inhibition. 300,000 compounds, 0.33% hits. TR-FRET GST/Flag-core106 dimerization, 1536-well. inhibition, % at 5 µM;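 active = inhibition above the mean of all tested compounds plus 3 SD, set per screening campaign, cut at about 45% in these data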
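Material: Tagged HCV core106 pair (GST and Flag) | Amount: GST-core106 13.5 nM, Flag-core106 17 nM | Medium: KF-containing HEPES buffer, pH 7.45, DTT, CHAPS, BSA | Reagent: Eu donor and XL665 acceptor anti-tag antibodies | Schedule: 4 h at 22.5 °C | Technique: Time-resolved FRET, ex 340 nm, em 617 and 671 nm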
MBD2 DNA inh: blocks human MBD2 binding to methylated DNA; Q9UBB5; TR-FRET, MBD2 binding to methylated oligonucleotide; inhibition, % at 4.4 µM; 370,000 compounds, 0.31% hits; in the data active = inhibition above about 13%
TDP2 absorb: TDP2 (human) inhibition, absorbance primary screen | 370,000 compounds, 0.34% hits | O95551 | inhibition, % at 12.8 µM | recombinant TDP2, T5PNP hydrolysis, p-nitrophenol absorbance 415 nm;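 active = inhibition above the mean of all tested compounds plus 3 SD, set per campaign, cut at about 25% in these data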;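 also: 0% = DMSO with enzyme and 100% = buffer with substrate but no TDP2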
Target sequence (O95551 whole entry, looked up): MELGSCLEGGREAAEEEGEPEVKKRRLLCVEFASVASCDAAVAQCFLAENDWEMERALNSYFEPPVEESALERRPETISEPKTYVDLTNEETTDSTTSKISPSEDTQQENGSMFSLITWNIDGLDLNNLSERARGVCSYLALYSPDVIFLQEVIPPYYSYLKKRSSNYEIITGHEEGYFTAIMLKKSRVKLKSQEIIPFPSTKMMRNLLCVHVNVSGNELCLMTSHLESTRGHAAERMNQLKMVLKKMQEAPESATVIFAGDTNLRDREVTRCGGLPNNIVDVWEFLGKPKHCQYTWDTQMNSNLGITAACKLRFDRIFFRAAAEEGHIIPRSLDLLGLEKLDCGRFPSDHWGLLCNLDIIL
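Test system: human TDP2 enzyme; Input: 120 nM TDP2 per well; Buffer or medium: Mg2+-containing Tris-HCl buffer, pH 7.5; Reagent: 5 mM T5PNP; Dosing: 12.8 µM single point, 1% DMSO; Incubation: reaction 2 h, 37 °C; Detection: p-Nitrophenol epi absorbance; Read-out: % inhibition relative to enzyme-containing and enzyme-free wells; Replicates: single well per compound.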
LEDGF integ inh: blocks HIV-1 LEDGF/p75-dependent DNA integration | TR-FRET IN-LEDGF/p75 DNA integration, Eu/Cy5 | inhibition, % at 3.7 µM | 370,000 compounds, 0.64% hits | AID 743269;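 active = inhibition above the screen-wide mean plus 3 SD, cut at about 13% in these data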;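 also: signal is the Cy5 over europium emission ratio at 671 and 618 nm; 0% = plate median of compound wells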
* hit, by the source's call; / = no result shown.

SMILES	UHRF1 binding	HCV core dimer	MBD2 DNA inh	TDP2 absorb	LEDGF integ inh
COC(=O)[C@H]1CN(C(=O)c2ccccc2)C(=O)N1	-2.4	0.7	2.5	1.8	-0.1
COC(=O)[C@H]1[C@H](c2ccccc2)[C@H](C(=O)OC)O[C@H]1c1ccccc1	1.8	-2.8	0.2	-6.0	3.7
Cc1ccc2oc(Nc3nc(-c4ccccc4)cc(=O)[nH]3)nc2c1	75.0*	/	-7.2	-4.1	-4.5
COc1ccc(NC(=O)CSc2nc3[nH]ncc3c(=O)n2-c2ccccc2C)cc1OC	-1.0	-12.2	0.5	7.4	1.4
O=C(NC1CC1c1ccccc1)N1CCC(c2nc3ccc(Cl)cc3[nH]2)CC1 (configuration not stated)	2.8	/	0.4	4.8	-0.6
COc1cccc(CNC(=O)c2ccc(CS(=O)(=O)Cc3ccccc3C)o2)c1	24.5*	-6.7	5.2	-16.2	2.0
CCOC(=O)c1sc(NC(=O)Cn2nnc3sc4c(c3c2=O)CCC(C(C)(C)C)C4)nc1C (configuration not stated)	0.6	46.1*	3.1	-9.0	-1.7
COc1ccccc1/C=C/C=c1\sc2nc(=O)c(Cc3ccccc3)nn2c1=O	-0.1	61.3*	4.1	2.8	5.3
COc1cccc(C2=NCCc3cc4c(cc32)OCO4)c1OC	0.7	5.2	-1.8	-19.3	7.7
CC(C)C[C@@H](CN)NC(=O)c1nc[nH]c1C(=O)N[C@@H](C)C(=O)CNC[C@H](CC(C)C)NC(=O)c1nc[nH]c1C(=O)N[C@@H](CC(=O)O)C(=O)O	4.7	/	-1.7	5.2	-2.6
O=C(NC1CCC1)c1ccc(C#CC2CC2)c[n+]1[O-]	1.9	/	7.7	-2.6	3.0
COc1ccc(-n2c(COc3ccccc3)nnc2SCc2nc3ccccc3[nH]2)cc1	-0.8	/	-3.4	1.4	-1.2
O=C(O)c1cccc(N2C(=O)/C(=C/c3ccc(SCc4ccc(Cl)cc4)o3)SC2=S)c1	89.2*	/	40.4*	16.7	60.1*
COC(=O)c1ccc(N2CCOCC2)c(NC(=O)Nc2cccc(OC)c2)c1	23.9*	-13.0	-4.1	3.4	-4.6
COc1ccc(OC)c(NC2c3ncccc3C(=O)N2Cc2ccco2)c1 (configuration not stated)	5.2	2.9	9.3	8.5	-1.3
CC(=O)Nc1ccc(C(/C=C/c2ccccc2)Cc2ccccc2)cc1 (configuration not stated)	-1.4	/	0.4	2.1	-2.8
CCOC(=O)[C@]12CCCC=C1N(Cc1ccc(OC)cc1)C(=O)[C@@H]2CC(=O)N1CCN(C(=O)c2ccco2)CC1	0.3	/	3.3	-6.3	1.8
Cc1cc(Br)c2nc3c(c(C(=O)O)c2c1)CCCCC3	1.0	72.2*	4.5	6.3	-1.2
CCN(CCn1cccn1)C(=O)c1cc(COc2cc(C)ccc2C)on1	30.7*	/	-0.8	-4.1	1.2
Nc1[nH]c(C(=O)c2ccccc2)c(-c2ccc(Cl)cc2Cl)c1C(=O)NCCC1=CCCCC1	0.7	/	9.4	0.4	-3.0
CC(C)(C)c1ccc(-c2noc(-c3ccc4c(c3)CCO4)n2)cc1	24.5*	0.9	0.4	11.0	0.2
CC(Sc1ccccc1)C(=O)Nc1cccc(N(C)S(C)(=O)=O)c1 (configuration not stated)	23.1*	-12.5	-4.8	-10.4	-0.7
CC(=O)Nc1ccc(N=Cc2nc(-c3ccc(C)cc3)oc2O)cc1	0.5	65.5*	1.5	9.2	-2.7
Cc1ccc(C2CC(=O)C=C(NCc3ccccc3)C2)cc1 (configuration not stated)	36.4*	-4.5	-4.4	4.2	-0.1
CCN(C(=O)c1nn(-c2ccc(OC)cc2)c(=O)c2c1c1ccccc1n2C)c1ccc(OC)cc1	22.4*	18.0	7.1	7.3	-0.6
Cc1ccc(S(=O)(=O)N(C)[C@H]2C[C@H]3c4[nH]c5cccc(-c6ccccc6)c5c4CCN3C(=O)[C@H]2[C@H](C)O)cc1	0.1	/	0.9	-9.9	-3.0
Cc1c(C(=O)N2CCCCC2)c(S(=O)(=O)N(C)Cc2ccccc2)c(C)n1C	1.6	-10.1	-3.6	4.0	0.7
CCCCCn1c(C)c2c(OCC)cccc(=O)c2c1C	19.6	-0.9	5.2	7.9	8.5
C=CCN(C)CC#Cc1ccc(C)cc1	0.9	/	4.8	0.3	-1.7
Cc1ccc(-c2nc(Nc3ccc(O)cc3)c3ccccc3n2)cc1	1.3	3.3	-1.2	-5.7	3.4
